Experimental data: ChEMBL document CHEMBL4513216, “Probing the Open Global Health Chemical Diversity Library for Multistage-Active Starting Points for Next-Generation Antimalarials” (ACS Infect Dis, 2020)

Assay: Toxicity liver stage against HepG2, at 10uM
Format: cell-based
Design: test concentration 10 uM, cell line HepG2-A16-CD81EGFP
Settings: human, HepG2-A16-CD81EGFP cells; read-out: INHIBITION
Procedure, shortened: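 Uninfected HepG2-A16-CD81EGFP cells, 3 × 10^3 per well, 1536-well, plated on prespotted compound at 10 μM final, parasite-free screening media added to match infected plates; puromycin 10 μM positive, DMSO 0.5% negative; run in parallel with 48 h PbLuc assay at 37 °C, 5% CO2; viability by CellTiter-Glo luminescence, normalized to controls.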

SMILES	cytotoxicity at 10 µM [%]
CS(=O)(=O)c1ccc(-c2c[nH]c([C@@H]3COCCN3)n2)cc1	5.29
COCC(=O)Nc1ccc(-c2noc([C@@H]3CCCN3C)n2)cn1	6.65
CCOc1nc2cnccc2n(CC(=O)Nc2ccccc2OC)c1=O	-15
OC[C@@H]1[C@H]2CN(c3ccccn3)CCN2C[C@H]1c1ccccc1	-8.43
Cc1cc(NC(=O)C(C)Cn2cncn2)no1 (stereo not given)	-5.18
O=C(NCc1nc2ccccc2[nH]1)c1cc2n(n1)CCCO2	-5.43
O=C(c1ccccn1)N1CCC(Oc2ncccc2Cl)CC1	3.07
c1ccc(N2CCc3ncnc(C4CC4)c3CC2)nc1	-157
CCS(=O)(=O)N1C[C@H]2CN(Cc3cccc(C)c3)C(=O)[C@H]2C1	2.9
COCC1Cn2nnc(-c3cnn(C)c3)c2CN1Cc1ccc(C)o1 (stereo not given)	4.82
COCCN1Cc2ccccc2C2(CCN(C(=O)c3ccno3)CC2)C1	5.58
CCOCC(=O)N1CCCn2c(CN3CCCCC3)nnc2C1	-110
O=S(=O)(C1CC1)N1CCC2(CC1)CC(Oc1ccccn1)CO2 (stereo not given)	-139
CSc1nc2cc(C)n(CC(=O)Nc3nccs3)c2c(=O)n1CC(C)C	-12.6
CCOC(=O)Cc1cs/c(=N/C(=O)COc2cnc(C)cc2O)[nH]1	4.62
O=c1ccc(-c2cccs2)nn1CN1CCOCC1	5.68
CN(C)C(=O)NC[C@H]1OC[C@@H]2CCN(Cc3ccoc3)C[C@@H]21	2.82
Cn1cccc1CN1CCC2(CCCN(C(=O)Cc3cccnc3)C2)C1 (stereo not given)	7.17
O=C(c1ccsc1)N1CC[C@H]2C[C@@H](c3nnc(C4CC4)o3)O[C@@H]2C1	-7.36
CC(=O)N1CCN(C(=O)c2[nH]nnc2Nc2ccccc2F)CC1	2.1
CC1(c2nccs2)CCN(C(=O)CC2CCOCC2)CC1	-0.29
Cc1csc2c(C3CCCN(C(=O)CCCn4cncn4)C3)nc(C)n12 (stereo not given)	7.69

SMILES	cytotoxicity at 10 µM [%]
O=C(O)c1ccccc1-n1cnc(CN2CCc3ccccc32)c1	11.7
CSc1ncc(C(=O)N(C)C(C)Cc2ccccn2)cn1 (stereo not given)	15.9
CNC(=O)c1cccc(CC2COCCN(Cc3ccc(C)o3)C2)n1 (stereo not given)	0.166
O=C(C1CCCC1)N1CCn2c(nnc2C2CCCNC2)C1 (stereo not given)	1.19
CC(NCCCN1CCCC1=O)c1cc(Br)ccc1O (stereo not given)	-1.41
CCc1noc(C(C)N2CCc3c(ncn3C3CC3)C2)n1 (stereo not given)	4.36
COc1ccc(C(NC(=O)c2cccc[n+]2[O-])C2CC2)cc1 (stereo not given)	7.12
Cc1ccc(CN(C)C(=O)CNC(=O)N2CCc3ccccc3C2)o1	5.95
O=C(NCC1CCS(=O)(=O)C1)N(Cc1ccncc1)C1CC1 (stereo not given)	-138
CSCc1ccc(CNCCCN2CCOCC2)o1	5.81
COc1c(Cl)cccc1NCc1csc(C)n1	-10.1
CC(C)c1noc(CCC(=O)N2CCCC(n3ccnc3)C2)n1 (stereo not given)	5.58
Cc1nc2c(c(C)c1CC(=O)Nc1ccnn1C(C)C)c(=O)[nH]n2C	13
CN(Cc1ccco1)Cc1ccccc1CNC(=O)c1c[nH]nn1	-2.89
CC(OCC(F)(F)F)C(=O)N1CCCC1 (stereo not given)	-14
CCC(CO)NC(=O)NCc1cc(C#N)ccc1F (stereo not given)	-1.22
CC(C)COC1CCN(C(=O)c2cc3ccccc3c(=O)[nH]2)CC1	9.05
CCc1nnc2ccc(NCC3(O)CCOCC3)nn12	-0.439
Cc1cccc2nc(CSCc3nnnn3C(C)C)cn12	1.24
CCc1nc(CC(=O)NC(C#N)CC(C)C)cs1 (stereo not given)	9.17
OCc1ccncc1NCc1cnc(-c2ccccn2)s1	-17.4
CC(Cn1cccn1)NC(=O)N(C)Cc1ccsc1 (stereo not given)	-3.81

SMILES	cytotoxicity at 10 µM [%]
Cc1ccc(OCC(O)Cn2ncc3cnn(C)c(=O)c32)cc1 (stereo not given)	-3.49
Cc1csc(CN(C)C(=O)Nc2cc(F)cc(N3CCCC3)c2)n1	8.16
Cc1cccc(C(C)CNS(=O)(=O)CCCC#N)c1 (stereo not given)	-2.17
CC(=O)N1CCN(C2CCCCc3ccccc32)CC1 (stereo not given)	-46.3
Cc1ccnc(NC(=O)CSCc2cccnc2)c1	-42.2
O=C1CC(NS(=O)(=O)N2CCOCC2)CN1Cc1ccccc1 (stereo not given)	4.19
CSC(C)(C)CNC(=O)NCC[S+]([O-])c1ccccc1 (stereo not given)	15.5
Cc1nc(C(=O)N2CCN(C(C)c3ccccc3F)CC2)cs1 (stereo not given)	-0.462
CCCN1CCC(N(Cc2ncc(C)o2)C(C)=O)C1 (stereo not given)	-13.1
NC(=O)CN1CCCN(C(=O)c2ccn(-c3ccccc3)n2)CC1	-1.61
O=C(Nc1ccnc(OC2CCOC2)c1)c1cc(F)ccc1F (stereo not given)	5.87
O=C(NCCCNC(=O)c1cccc(O)c1)NCc1ccccc1F	-6.42
COc1cccc(CC(=O)N2CC[C@@H]3CN(C)S(=O)(=O)[C@@H]3CC2)c1	-2.36
CC(=O)N1CC[C@H]2OCC[C@@H](C(=O)Nc3cccnc3C)[C@@H]2C1	11.3
Cc1cccc(NC(=O)N2CCC3(CCC(C(=O)N(C)C)O3)CC2)c1 (stereo not given)	-107
COC[C@@H]1CC[C@H]2[C@H](CCN2S(=O)(=O)c2ccc(C)cc2)O1	-1.05
CSc1ncc(CN(C)C(C)c2cccnc2)cn1 (stereo not given)	2.1
COc1cccc(CC(=O)N2CCCN(c3ccnc(C)c3)CC2)c1	-7.06
Nc1ncc(C(=O)N2CCC(O)(CO)CC2)c(-c2ccccc2)n1	-144
CCc1cc(NCCc2cccnc2)n2nc(C)c(C)c2n1	2.12
CN1CCN(C(=O)N2CCC3(CCCN(C4CCOCC4)C3=O)C2)CC1 (stereo not given)	-129
CN1CCN(CC(C)(C)C)CC1CCO (stereo not given)	1.88

SMILES	cytotoxicity at 10 µM [%]
Cc1nc(N(C)C)nc(N(C)Cc2cnccn2)c1C	3.4
CCC(CO)N(Cc1ccco1)C(=O)c1ccccc1SC (stereo not given)	6.41
Cc1nccn1CCN(C)c1nc(-c2cccnc2)nc2c1CCNC2	-21.2
NC(=O)CCC(=O)N1CCc2[nH]nc(-c3ccc4c(c3)OCO4)c2C1	-142
Cc1ccncc1C(=O)N1CC[C@@]2(O)CCN(C3CCCCC3)C[C@H]2C1	-125
CCCSCC(=O)N1CCN(c2ccc(C)cc2)CC1C (stereo not given)	-165
CCC1(O)CCCN(c2nc(-c3ccccn3)nc3c2c(C)nn3C)C1 (stereo not given)	3.11
CN1CCN(c2cccc(NC(=O)NCc3csc(N(C)C)n3)c2)C1=O	0.91
CN1CCN(CCCOc2ccccc2CN2C[C@H]3CC[C@H]2C3)CC1	-7.88
O=C1CC2(CCN(C(=O)c3csc(-c4ccccc4)n3)C2)C(=O)N1 (stereo not given)	-1.25
Cc1cc2occ(CC(=O)N3CCC4(CCCN(C)C4=O)C3)c2cc1Cl (stereo not given)	-4.03
CN(C(=O)c1ccc2c(c1)nc(N1CC[C@H](O)C1)n2C)C1CCSCC1	-13
CC(C)=CCN1CCN(Cc2ncc[nH]2)[C@H]2CS(=O)(=O)C[C@H]21	5.44
Cc1nc(CN2CCCC(CCNS(C)(=O)=O)C2)c[nH]1 (stereo not given)	-10.2
CCn1nc(C(C)C)cc1C(=O)NCCCOC	-14.7
CC[C@@]1(O)CCN(C(=O)c2ccc(SC)cc2)C[C@H]1O	-17.5
Cc1nc(C2CCCN(C(=O)CO)C2)cc(N2CCOCC2)n1 (stereo not given)	-12.9
CNc1cccc(C2CCCN(C(C)=O)C2)n1 (stereo not given)	-0.962
Cc1nc(O)c2nnn(C[C@H]3CCCN3C(=O)C(C)(C)C)c2n1	3.25
CCN(CC1CCOC1)C(=O)c1ccccc1S(=O)(=O)CC (stereo not given)	-2.15
Cc1ccc(F)cc1NS(=O)(=O)c1cc2c(c(C(=O)O)c1)OCCO2	-3.88
Cc1cc(NC(=O)CN2CCN(c3nc(C)cs3)C(C)C2)on1 (stereo not given)	-1.81

SMILES	cytotoxicity at 10 µM [%]
N#Cc1cccnc1N1CCC(C2CCCCCN2C(=O)C2CC2)CC1 (stereo not given)	1.95
CCOc1ncccc1NC(=O)NCC(C)O (stereo not given)	-5.68
CC(C)c1cnc(CN(C)C2CCN(CCc3cnn(C)c3)C2)o1 (stereo not given)	-7.12
CC(O)CN1CCN(C(=O)c2sccc2C2CC2)CC1 (stereo not given)	1.83
CCc1n[nH]c(C2CN(C(=O)c3cncnc3CC)CCO2)n1 (stereo not given)	-5.65
O=C(CCc1nccs1)N1CCCC(n2ccnc2)C1 (stereo not given)	-16
COCCc1noc(CN2CCCC(Cn3cncn3)C2)n1 (stereo not given)	-2.55
O=C(c1cccc2c1OCCO2)N1CCCC(n2cccn2)C1 (stereo not given)	-3.73
Cc1ncsc1C(=O)N1CCCC1c1c(C)nn(C)c1Cl (stereo not given)	-1.9
N#Cc1cc(NS(=O)(=O)c2cc(C(=O)O)cc(Cl)c2Cl)ccc1F	-1.37
Cc1cc(NC(=O)CN2CCn3c(nnc3C3CC3)C2)n(C)n1	-14
O=C(C1CC1)N1CC2(CCNCC2)C1	-0.832
CCN1CCN(C)C(=O)C12CCN(Cc1csc(C)n1)CC2	1.53
Cc1ccc(CNC(=O)CN2CCN(CC(O)c3ccco3)CC2)cc1 (stereo not given)	2.71
Cn1cc(C(=O)NC[C@@H]2OC[C@H]3CN(Cc4ccco4)CC[C@H]32)cn1	-13.4
O=C(c1ccncc1F)N1CC[C@@H]2CN(c3ncccn3)CCO[C@@H]2C1	-77.2
O=C(c1ncccn1)N1CC[C@H]2OCC[C@@]2(COc2ccccn2)C1	-146
CN1CCN(C(=O)[C@H]2C[C@@H]3CN(c4ncc(F)cn4)C[C@@H]3N2C)CC1	-136
CN1CCN(Cc2cnc3n2CCN(Cc2cccnc2)CC3)CC1	6.26
CC(C)Nc1ncnc2c1CCN(C(=O)NCc1cccnc1)CC2	-150
c1cc(CN2C[C@@H]3OCCN(CC4CCCO4)[C@@H]3C2)ccn1 (stereo not given in full)	-80.2
COC(=O)Cn1c(=O)[nH]c2cn(-c3ccc(C)cc3)c(=O)n21	0.413
